Measurements taken from publication PMC9285861 (Biomacromolecules, 2019).
Like-named read-outs stand apart in the source and are kept apart here.

How the values were obtained:
[1] = system: Human monocytic THP-1 cells; assay: LSPR immunoassay of cytokine secretion, THP-1 cells; type: cell-based; conditions: 37 °C, 2 h incubation, 5, 10, 15 μM, LSPR read-out
[2] = system: human immune cell lines (T cells, B cells, or THP-1 cells); assay: LSPR immunoassay of cytokine secretion, immune cell lines; type: cell-based; conditions: for effect of plasma proteins on immune responses (cytokine secretion): 37 °C, human plasma versus RPMI-1640 medium, all three types of immune cells
Method in brief: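 Jurkat T (RPMI-1640, 200 μg/mL […], 10% FBS), EBV-transformed B lymphoblasts and THP-1 (50 μM mercaptoethanol) cells at 1 × 10^6 cells/mL in human plasma proteins or RPMI-1640 took test peptide oligomers or fibrils, 5, 10, 15 μM final, 2 h at 4 and 37 °C. TNF and IL-6 in medium measured on antibody–gold nanorod LSPR chips via calibration curves; triplicate.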

dendritic cells (DCs) = assay: Blood cell association of ThT-labeled Aβ by flow cytometry, dendritic cells; type: cell-based, human; conditions: 1 h
Method in brief: (§1)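 Heparinised whole blood, or blood washed five times in PBS (950g, 10 min) and resuspended in serum-free RPMI 1640, given ThT-labeled test peptide oligomers or fibrils at 5, 10, 15 μM, 1 h at 4 and 37 °C, triplicate. RBCs lysed; antibody staining 1 h on ice; 1% formaldehyde fixation; flow cytometry with populations gated by CD3, CD14, CD56, CD19, Lin1/HLA-DR, SSC-A.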

B cells = assay: Blood cell association of ThT-labeled Aβ by flow cytometry, B cells; type: cell-based, human; conditions: 1 h
Method in brief: as §1

monocytes = assay: Blood cell association of ThT-labeled Aβ by flow cytometry, monocytes; type: cell-based, human; conditions: 1 h, triplicate
Method in brief: as §1

granulocytes = assay: Blood cell association of ThT-labeled Aβ by flow cytometry, granulocytes; type: cell-based, human; conditions: 1 h
Method in brief: as §1

Thioflavin T = type: physicochemical; conditions: 50 μM Aβ, 100 μM ThT, 37 °C, without plasma proteins, Ex/Em 440/485 nm, triplicate
NK cells = assay: Blood cell association of ThT-labeled Aβ by flow cytometry, NK cells; type: cell-based, human; conditions: especially with plasma proteins, 1 h
Method in brief: as §1

Reverse phase HPLC = type: physicochemical; conditions: Figure S2
SH-SY5Y neuronal cells = conditions: 20 μM Aβ, 2 h
[3] = system: SH-SY5Y neuroblastoma cells; conditions: 20 μM Aβ, 15 h, triplicate, ± SD
T cells = assay: Blood cell association of ThT-labeled Aβ by flow cytometry, T cells; type: cell-based, human; conditions: 1 h
Method in brief: as §1

[4] = 5 μM, with plasma proteins, triplicate ± SD
[5] = 5 μM, without plasma proteins, triplicate ± SD
[6] = 10 μM, with plasma proteins, triplicate ± SD
[7] = 10 μM, without plasma proteins, triplicate ± SD
[8] = 15 μM, with plasma proteins, triplicate ± SD
[9] = 15 μM, without plasma proteins, triplicate ± SD

Substance: AIAEGDSHVLKEGAY-MEIFDVQGHVFGGKIFRVVDLGSHNVA [AβO]
- pro-inflammatory cytokine secretion (TNF, IL-6) of THP-1 cells [1]: prominent pro-inflammatory cytokine secretion
- effect of plasma proteins on immune responses (cytokine secretion) [2]: mostly promoted
- expression of cytokines IL-6 and TNF by immune cells ([2]; 2 h incubation, LSPR sensor): significant expression
- association with DCs (dendritic cells (DCs); in the absence of plasma proteins, range over 5-15 μM): 78–85%
- association with DCs (dendritic cells (DCs); whole blood cells (with plasma proteins), range over 5-15 μM): 69–93%
- change of association with B cells from whole blood to washed cells (B cells; 3 concentrations (5, 10, 15 μM)): slightly decreased
- association with monocytes (monocytes; all concentrations (5, 10, 15 μM), all conditions): 90–100%
- association with granulocytes (granulocytes; with and without plasma proteins (no considerable difference)): 80–90%
- time to saturation phase of ThT fibrillization kinetics (Thioflavin T): ~ 60 h
- association with NK cells (NK cells): very low association
- hydrophobicity by RP-HPLC (Reverse phase HPLC): slightly hydrophobic
- cell membrane damage by HIM (SH-SY5Y neuronal cells; with plasma proteins): damage was reduced
- cell membrane damage by HIM (SH-SY5Y neuronal cells; without plasma proteins): significant damage including membrane deformation and blebbing
- cytotoxicity (PI-positive cells) ([3]; with plasma proteins): 30 ± 2%
- cytotoxicity (PI-positive cells) ([3]; without plasma proteins): 39 ± 2.6%

Substance: AIAEGDSHVLKEGAY-MEIFDVQGHVFGGKIFRVVDLGSHNVA [Aβf]
- effect of plasma proteins on immune responses (cytokine secretion) [2]: overall suppressed immune responses
- association with DCs (dendritic cells (DCs); [4]): 11.1 ± 3.7%
- association with DCs (dendritic cells (DCs); [5]): 38.2 ± 3.3%
- association with DCs (dendritic cells (DCs); [6]): 35 ± 0.7%
- association with DCs (dendritic cells (DCs); [7]): 69.2 ± 3.1%
- association with DCs (dendritic cells (DCs); [8]): 56.5 ± 13%
- association with DCs (dendritic cells (DCs); [9]): 71.2 ± 6.4%
- association with B cells (B cells; 10 μM, whole blood as the sentence is printed, triplicate ± SD): 36.6 ± 6.0%
- association with B cells (B cells; 15 μM, whole blood as the sentence is printed, triplicate ± SD): 57.1 ± 0.9%
- association with B cells (B cells; 3 concentrations (5, 10, 15 μM), washed cells as the sentence is printed): below 5%
- association with monocytes (monocytes; high concentrations): 60–80%
- association with monocytes (monocytes; low concentrations): 20–40%
- association with granulocytes (granulocytes; [4]): 7.0 ± 2.9%
- association with granulocytes (granulocytes; [5]): 11.7 ± 0.4%
- association with granulocytes (granulocytes; [6]): 21.6 ± 1.2%
- association with granulocytes (granulocytes; [7]): 38.5 ± 5.4%
- association with granulocytes (granulocytes; [8]): 35.7 ± 2.6%
- association with granulocytes (granulocytes; [9]): 51.8 ± 3.1%
- association with NK cells (NK cells): no association
- hydrophobicity by RP-HPLC (Reverse phase HPLC): varying hydrophobicity
- cell membrane damage by HIM (SH-SY5Y neuronal cells; with plasma proteins): no damage was evident
- cell membrane damage by HIM (SH-SY5Y neuronal cells; without plasma proteins): no damage was evident
- cytotoxicity (PI-positive cells) ([3]; with plasma proteins): not affected by plasma proteins
- cytotoxicity (PI-positive cells) ([3]; without plasma proteins): 13%
- association with T cells (T cells; 5 μM, without plasma proteins (washed blood), triplicate ± SD): 5.2 ± 0.1%
- association with T cells (T cells; 10 μM, without plasma proteins (washed blood), triplicate ± SD): 38.2 ± 3.2%
- association with T cells (T cells; 15 μM, without plasma proteins (washed blood), triplicate ± SD): 51.8 ± 1.5%
- association with T cells (T cells; with plasma proteins (whole blood)): < 10%

Substance: AIAEGDSHVLKEGAY-MEIFDVQGHVFGGKIFRVVDLGSHNVA [Aβm, reference compound]
- time to saturation phase of ThT fibrillization kinetics (Thioflavin T): ~ 60 h
